biological target: T1, Glucagon receptor (Homo sapiens, UniProt P47871); experiment: Compound was evaluated for its binding affinity towards cloned human Glucagon receptor in BHK cells; assay type: cell-based
Procedure, shortened: (§1)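 Competition binding on plasma membranes (0.5 μg protein/well) from BHK cells stably expressing recombinant human glucagon receptor, selected with 0.5 mg/mL G-418. Nonspecific binding with 10⁻⁶ M glucagon. Filtration, gamma counting; IC50 mean ± SD, n = 2.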

T1 sequence (P47871 whole entry): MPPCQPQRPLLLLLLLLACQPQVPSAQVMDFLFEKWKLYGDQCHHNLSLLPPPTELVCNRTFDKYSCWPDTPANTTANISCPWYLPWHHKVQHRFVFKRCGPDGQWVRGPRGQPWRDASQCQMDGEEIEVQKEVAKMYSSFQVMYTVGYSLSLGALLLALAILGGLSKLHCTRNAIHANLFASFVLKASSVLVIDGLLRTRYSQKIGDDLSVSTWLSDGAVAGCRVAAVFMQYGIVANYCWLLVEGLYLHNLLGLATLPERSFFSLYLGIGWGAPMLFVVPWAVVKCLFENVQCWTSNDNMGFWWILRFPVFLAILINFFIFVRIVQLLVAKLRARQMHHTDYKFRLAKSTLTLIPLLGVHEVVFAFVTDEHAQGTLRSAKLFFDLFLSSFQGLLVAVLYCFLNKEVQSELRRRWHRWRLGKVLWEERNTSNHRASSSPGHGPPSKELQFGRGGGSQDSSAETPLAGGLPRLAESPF

`O=C(CSc1nc2ccccc2[nH]1)c1ccc(O)c(O)c1` gave an IC50 of 20 µM.

biological target: T1, Glucagon receptor; experiment: Binding affinity towards cloned human glucagon receptor in BHK cells.; assay type: cell-based; procedure, shortened: as §1

Point of comparison: `O=C(CSc1nc2cc(Cl)c(Cl)cc2[nH]1)c1ccc(O)c(O)c1`, IC50 20 µM. Against it:
- CCCC(Sc1nc2ccccc2[nH]1)C(=O)c1ccc(O)c(O)c1 (stereo not drawn) — higher, > 500 µM
- O=C(CSc1nnc(-c2ccccc2)[nH]1)c1ccc(O)c(O)c1 — 2.8-fold higher, 55 µM
- O=C(CSc1nc2ccccc2s1)c1ccc(O)c(O)c1 — 3.6-fold higher, 73 µM
- O=C(CSc1nc(-c2ccccc2)c(-c2ccccc2)[nH]1)c1ccc(O)c(O)c1 — 9-fold higher, 180 µM
- O=C(CSc1nc2ccccc2[nH]1)c1cc(O)cc(O)c1 — higher, > 500 µM
- Oc1ccc(C(O)CSc2nc3ccccc3[nH]2)cc1Cl (stereo not drawn) — higher, > 500 µM
- CO/N=C(/CSc1nc2ccccc2[nH]1)c1ccc(O)c(Cl)c1 — higher, > 500 µM
- O=C(CSc1nc2ccccc2[nH]1)c1cccc(O)c1 — 19-fold higher, 380 µM
- COC(=O)c1cccc(COc2ccc3[nH]c(SCC(=O)c4ccc(O)c(Cl)c4)nc3c2)c1 — 2.2-fold lower, 9.2 µM
- O=C(CSc1nc2ccccc2[nH]1)c1ccccc1 — higher, > 500 µM
- O=C(CSc1ncc[nH]1)c1ccc(O)c(O)c1 — higher, > 500 µM
- COc1cc(C(=O)CSc2nc3ccccc3[nH]2)ccc1O — 2-fold higher, 41 µM
- O=C(CSc1nc2ccccc2[nH]1)c1ccc(O)cc1 — higher, > 60 µM
- O=C(O)c1cccc(C(=O)CSc2nc3ccccc3[nH]2)c1 — higher, > 500 µM
- O=C(CSc1nc2ccccc2[nH]1)c1ccc(O)c(C(=O)O)c1 — 10-fold higher, 200 µM
- O=C(O)c1ccc(C(=O)CSc2nc3ccccc3[nH]2)cc1 — higher, > 500 µM
- O=C(CSc1nc2ccc([N+](=O)[O-])cc2[nH]1)c1ccc(O)c(O)c1 — 2.8-fold higher, 55 µM
- Cn1c(SCC(=O)c2ccc(O)c(O)c2)nc2ccccc21 — higher, > 500 µM
- O/N=C(/CSc1nc2ccccc2[nH]1)c1ccc(O)c(Cl)c1 — higher, > 500 µM
- Oc1ccc(/C(CSc2nc3ccccc3[nH]2)=N\OCc2ccccc2)cc1Cl — higher, > 500 µM
- COc1ccc2[nH]c(SCC(=O)c3ccc(O)c(O)c3)nc2c1 — 2.1-fold higher, 42 µM
- O=C(CSc1ccc2ccccc2n1)c1ccc(O)c(O)c1 — 8-fold higher, 160 µM
- O=C(CSc1nc2ccccc2[nH]1)c1ccc(O)c(Cl)c1 — 1.7-fold lower, 12 µM
- COC(=O)c1cccc(COc2ccc3[nH]c(SCC(=O)c4ccc(O)c(O)c4)nc3c2)c1 — within 1.5-fold, 16 µM
- O=C(CSc1nc2cc(OCc3ccccc3)ccc2[nH]1)c1ccc(O)c(O)c1 — within 1.5-fold, 18 µM
- O=C(CCCSc1nc2ccccc2[nH]1)c1ccc(O)c(O)c1 — higher, > 500 µM
- O=C(CSc1nc2ccccc2[nH]1)c1ccc(Cl)c(Cl)c1 — higher, > 500 µM
- COc1ccc(C(=O)CSc2nc3ccccc3[nH]2)cc1OC — higher, > 500 µM
- O=C(O)c1cccc(COc2ccc3[nH]c(SCC(=O)c4ccc(O)c(O)c4)nc3c2)c1 — 4.8-fold higher, 95 µM
- O=C(CSc1nc2ccccc2o1)c1ccc(O)c(O)c1 — 12-fold higher, 250 µM
- CC(C)(C)c1ccc2nc(SCC(=O)c3ccc(O)c(O)c3)[nH]c2c1 — 3.7-fold lower, 5.4 µM
